ChEMBL document CHEMBL4229376, “Optimization of the pharmacokinetic properties of potent anti-trypanosomal triazine derivatives” (Eur J Med Chem, 2018)
Calls of active or inactive are those of the source. The rule behind the calls is not given here.

What was measured:
[1] = Drug metabolism in mouse liver microsomes assessed as CYP450 mediated compound […] by measuring parent compound remaining at 5 uM after 30 mins in presence of NADPH by UPLC/MS/ESI analysis; type: ADME; details: read-out: Stability
[2] = Drug metabolism in mouse liver microsomes assessed as UGT mediated compound […] by measuring parent compound remaining at 5 uM after 30 mins in presence of UDPGA by UPLC/MS/ESI analysis; type: ADME; details: 0.5 h
Procedure, shortened: (§1)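 Metabolic stability was run with mouse liver microsomal fraction (S9) and read as percent parent compound remaining over incubation time. Diclofenac served as the reference compound.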

[3] = Drug metabolism in human liver microsomes assessed as CYP450 mediated compound […] by measuring parent compound remaining at 5 uM after 15 mins in presence of NADPH by UPLC/MS/ESI analysis; type: ADME; details: read-out: Stability
[4] = Drug metabolism in human liver microsomes assessed as UGT mediated compound […] by measuring parent compound remaining at 5 uM after 15 mins in presence of UDPGA by UPLC/MS/ESI analysis; type: ADME; details: read-out: Stability
[5] = system: Trypanosoma brucei brucei; test: Antitrypanosomal activity against suramin-sensitive Trypanosoma brucei brucei Squib 427 after 72 hrs by resazurin dye-based fluorimetric analysis; type: functional, organism-based; details: Squib 427, 72 h
Peritoneal macrophage = test: Cytotoxicity against mouse primary peritoneal macrophages after 72 hrs by resazurin dye-based fluorimetric analysis; type: cell-based
[6] = Drug metabolism in human liver microsomes assessed as CYP450 mediated compound […] by measuring parent compound remaining at 5 uM after 30 mins in presence of NADPH by UPLC/MS/ESI analysis; type: ADME; details: read-out: Stability
[7] = Drug metabolism in human liver microsomes assessed as UGT mediated compound […] by measuring parent compound remaining at 5 uM after 60 mins in presence of UDPGA by UPLC/MS/ESI analysis; type: ADME; details: read-out: Stability
[8] = Cytotoxicity against human MRC5 SV2 cells after 72 hrs by resazurin dye-based fluorimetric analysis; type: cell-based; details: MRC-5 SV2, 72 h
[9] = Drug metabolism in human plasma assessed as parent compound remaining after 60 mins by UPLC/MS/ESI analysis; type: ADME, cell-free; details: read-out: Stability
[10] = Drug metabolism in human liver microsomes assessed as UGT mediated compound […] by measuring parent compound remaining at 5 uM after 30 mins in presence of UDPGA by UPLC/MS/ESI analysis; type: ADME; details: read-out: Stability
[11] = Drug metabolism in mouse liver microsomes assessed as CYP450 mediated compound […] by measuring parent compound remaining at 5 uM after 15 mins in presence of NADPH by UPLC/MS/ESI analysis; type: ADME; details: read-out: Stability
[12] = Drug metabolism in mouse liver microsomes assessed as UGT mediated compound […] by measuring parent compound remaining at 5 uM after 60 mins in presence of UDPGA by UPLC/MS/ESI analysis; type: ADME; details: 1 h; procedure, shortened: as §1
[13] = Drug metabolism in mouse liver microsomes assessed as CYP450 mediated compound […] by measuring parent compound remaining at 5 uM after 60 mins in presence of NADPH by UPLC/MS/ESI analysis; type: ADME; details: read-out: Stability
Leishmania infantum = test: Antileishmanial activity against Leishmania infantum MHOM/MA (BE)/67 amastigotes infected in primary peritoneal mouse macrophages after 120 hrs by giemsa staining-based microscopic analysis; type: functional, organism-based; details: MHOM/MA (BE)/67, 120 h
Plasmodium falciparum = test: Antiplasmodial activity against chloroquine-resistant Plasmodium falciparum K1 infected in human erythrocytes after 72 hrs by Malstat reagent-based spectrophotometric analysis; type: functional, organism-based; details: K1, 72 h
[14] = Drug metabolism in human plasma assessed as parent compound remaining after 1440 mins by UPLC/MS/ESI analysis; type: ADME, cell-free; details: 24 h
Procedure, shortened: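 Compound incubated in human plasma for 24 h at 37 °C, and the fraction of parent compound remaining was determined.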

[15] = Drug metabolism in human liver microsomes assessed as CYP450 mediated compound […] by measuring parent compound remaining at 5 uM after 60 mins in presence of NADPH by UPLC/MS/ESI analysis; type: ADME; details: read-out: Stability
[16] = Drug metabolism in mouse liver microsomes assessed as UGT mediated compound […] by measuring parent compound remaining at 5 uM after 15 mins in presence of UDPGA by UPLC/MS/ESI analysis; type: ADME; details: 0.25 h; procedure, shortened: as §1
Trypanosoma cruzi = test: Antitrypanosomal activity against nifurtimox-sensitive Trypanosoma cruzi Tulahuen CL2 infected in human MRC5 SV2 cells assessed as reduction in parasite burden after 168 hrs by CPRG and Nonidet based spectrophotometric analysis; type: functional, organism-based; details: Tulahuen CL2, MRC-5 SV2, 168 h
[17] = Drug metabolism in human plasma assessed as parent compound remaining after 15 mins by UPLC/MS/ESI analysis; type: ADME, cell-free; details: read-out: Stability
[18] = Drug metabolism in human plasma assessed as parent compound remaining after 30 mins by UPLC/MS/ESI analysis; type: ADME, cell-free; details: read-out: Stability
[19] = system: Trypanosoma brucei brucei; test: Antitrypanosomal activity against Trypanosoma brucei brucei Squib 427 infected in Swiss mouse assessed as mouse survival at 10 mg/kg, ip administered as single dose for 5 days and measured on day 14 post infection; type: functional, organism-based
Procedure, shortened: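 Acute T. b. brucei mouse infection model. Dosing was PO or IP at 10–50 mg/kg, once (SID) or twice (BID) daily for 5 days after infection, with 3 mice per group. […] Read-outs were mean survival time and survivors on day 14 post infection.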

[20] = system: Trypanosoma brucei brucei; test: Antitrypanosomal activity against Trypanosoma brucei brucei Squib 427 assessed as reduction in parasite growth at 7 to 14 times IC50 after 18 to 48 hrs resazurin dye-based fluorimetric analysis; type: functional, organism-based
Procedure, shortened: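 In vitro time course of T. b. brucei growth in the presence of compound, with parasite growth expressed as % of control.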

[21] = system: Trypanosoma brucei brucei; test: Antitrypanosomal activity against Trypanosoma brucei brucei Squib 427 infected in Swiss mouse assessed as mean survival days at 10 mg/kg, ip administered as single dose for 5 days; type: functional
Procedure, shortened: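 Acute mouse infection model with T. b. brucei. Dosing ran for 5 days after infection, orally or intraperitoneally, once or twice daily. Groups were 3 mice each, with vehicle-treated infected controls. The read-out was mean survival time in days, plus the number of survivors on day 14 post-infection.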

Which results are given for `Cc1cc(C)c(Oc2nc(N)nc(Nc3ccc(F)cc3)n2)c(C)c1`?
remaining at 0.5 h, 5 µM [1]: 4%; Stability [2]: 102%; remaining at 0.25 h, 5 µM [3]: 53%; remaining at 0.25 h, 5 µM [4]: 95%; IC50 [5]: 0.3 µM; IC50 (Peritoneal macrophage): > 64 µM; remaining at 0.5 h, 5 µM [6]: 33%; remaining at 1 h, 5 µM [7]: 91%; IC50 [8]: > 64 µM; remaining at 1 h [9]: 115%; remaining at 0.5 h, 5 µM [10]: 118%; remaining at 0.25 h, 5 µM [11]: 22%; Stability [12]: 112%; remaining at 1 h, 5 µM [13]: 0.3%; IC50 (Leishmania infantum): > 64 µM; IC50 (Plasmodium falciparum): > 64 µM; Stability [14]: 151%; remaining at 1 h, 5 µM [15]: 13%; Stability [16]: 94%; IC50 (Trypanosoma cruzi): > 64 µM; remaining at 0.25 h [17]: 100%; remaining at 0.5 h [18]: 104%

With `Cc1cc(C)c(Oc2nc(Nc3ccc(F)cc3)nc(N3CCCCC3)n2)c(C)c1` as the compound, how does the IC50 [5] read?
The IC50 was 8.2 µM.

And the IC50 (Peritoneal macrophage)?
Its IC50 is 32 µM.

And the IC50 [8]?
Its IC50 is > 64 µM.

And the IC50 (Leishmania infantum)?
The IC50 was 8.1 µM.

What about the IC50 (Plasmodium falciparum) of the same compound?
The IC50 was 5.4 µM.

What about the IC50 (Trypanosoma cruzi) of the same compound?
The IC50 was 2.4 µM.

For `Nc1nc(Nc2ccc(F)cc2)nc(Nc2ccc(F)cc2)n1`, which IC50 [5] is on record?
The IC50 was 2.8 µM.

And the IC50 (Peritoneal macrophage)?
The IC50 was > 64 µM.

What about the IC50 [8] of the same compound?
Its IC50 is > 64 µM.

And the IC50 (Leishmania infantum)?
The IC50 was > 64 µM.

And the IC50 (Plasmodium falciparum)?
Its IC50 is > 64 µM.

What about the IC50 (Trypanosoma cruzi) of the same compound?
Its IC50 is > 64 µM.

For `Nc1nc(Nc2ccc(F)cc2)nc(Sc2ccc(F)cc2)n1`, which IC50 [5] is on record?
The IC50 was > 64 µM.

And the IC50 (Peritoneal macrophage)?
The IC50 was 8 µM.

And the IC50 [8]?
Its IC50 is > 64 µM.

What about the IC50 (Leishmania infantum) of the same compound?
The IC50 was 8.1 µM.

What about the IC50 (Plasmodium falciparum) of the same compound?
The IC50 was > 64 µM.

And the IC50 (Trypanosoma cruzi)?
The IC50 was 6.9 µM.

With `CC/C(=C(\c1ccccc1)c1ccc(OCCN(C)C)cc1)c1ccccc1` [TAMOXIFEN] as the compound, how does the IC50 [8] read?
The IC50 was 10.2 µM.

What does the source list for `Cc1ccc(Oc2nc(N)nc(Nc3ccc(C#N)cc3)n2)cc1`?
IC50 (Peritoneal macrophage): > 64 µM; IC50 [8]: > 64 µM; IC50 (Leishmania infantum): > 64 µM; IC50 (Plasmodium falciparum): > 64 µM; IC50 (Trypanosoma cruzi): 8 µM

With `Cc1ccc(C(=O)Nc2ccc(S(=O)(=O)O)c3cc(S(=O)(=O)O)cc(S(=O)(=O)O)c23)cc1NC(=O)c1cccc(NC(=O)Nc2cccc(C(=O)Nc3cc(C(=O)Nc4ccc(S(=O)(=O)O)c5cc(S(=O)(=O)O)cc(S(=O)(=O)O)c45)ccc3C)c2)c1` [SURAMIN] as the compound, how does the Activity [19] read?
Its Activity is “Active”.

And the Activity [20]?
The Activity was “Active”.

And the MST [21]?
Its MST is > 7 days.

Which results are given for `N#Cc1ccc(Nc2nc(N)nc(Nc3ccc(F)cc3)n2)cc1`?
IC50 [5]: 39.8 µM; IC50 (Peritoneal macrophage): 32 µM; IC50 [8]: > 64 µM; IC50 (Leishmania infantum): 32.5 µM; IC50 (Plasmodium falciparum): 26.4 µM; IC50 (Trypanosoma cruzi): 9 µM

For `Cc1ccc(Nc2nc(N)nc(Nc3c(Br)cc(C)cc3Br)n2)cc1`, which IC50 [5] is on record?
Its IC50 is 9.1 µM.

And the IC50 (Peritoneal macrophage)?
The IC50 was 32 µM.

What about the IC50 [8] of the same compound?
The IC50 was 8.1 µM.

And the IC50 (Leishmania infantum)?
The IC50 was 32.5 µM.

And the IC50 (Plasmodium falciparum)?
The IC50 was > 64 µM.

What about the IC50 (Trypanosoma cruzi) of the same compound?
Its IC50 is > 64 µM.

For `Cc1cc(Br)c(Nc2nc(N)nc(Nc3ccc(F)cc3)n2)c(Br)c1`, which IC50 [5] is on record?
The IC50 was 7.1 µM.

And the IC50 (Peritoneal macrophage)?
The IC50 was > 64 µM.

What about the IC50 [8] of the same compound?
Its IC50 is 6.7 µM.

What about the IC50 (Leishmania infantum) of the same compound?
The IC50 was > 64 µM.

And the IC50 (Plasmodium falciparum)?
Its IC50 is > 64 µM.

What about the IC50 (Trypanosoma cruzi) of the same compound?
The IC50 was > 64 µM.

For `Cc1cc(C)c(Oc2nc(N)nc(Oc3ccc(F)cc3)n2)c(C)c1`, which IC50 [5] is on record?
The IC50 was 4.3 µM.

And the IC50 (Peritoneal macrophage)?
Its IC50 is 8 µM.

What about the IC50 [8] of the same compound?
The IC50 was > 64 µM.

What about the IC50 (Leishmania infantum) of the same compound?
The IC50 was 8.1 µM.

What about the IC50 (Plasmodium falciparum) of the same compound?
Its IC50 is > 64 µM.

What about the IC50 (Trypanosoma cruzi) of the same compound?
Its IC50 is > 64 µM.

For `Cc1ccc(Oc2nc(N)nc(Nc3ccccc3)n2)cc1`, which IC50 [5] is on record?
The IC50 was 1.1 µM.

What about the IC50 (Peritoneal macrophage) of the same compound?
The IC50 was 32 µM.

What about the IC50 [8] of the same compound?
The IC50 was > 64 µM.

What about the IC50 (Leishmania infantum) of the same compound?
Its IC50 is 32.5 µM.

And the IC50 (Plasmodium falciparum)?
Its IC50 is > 64 µM.

What about the IC50 (Trypanosoma cruzi) of the same compound?
The IC50 was > 64 µM.

Which IC50 [5] does the source give for `Cc1cc(C)c(Oc2ncnc(Nc3ccccc3)n2)c(C)c1` here?
The IC50 was 32.5 µM.

And the IC50 (Peritoneal macrophage)?
Its IC50 is 32 µM.

What about the IC50 [8] of the same compound?
The IC50 was 17.8 µM.

And the IC50 (Leishmania infantum)?
The IC50 was 24 µM.

What about the IC50 (Plasmodium falciparum) of the same compound?
Its IC50 is 31.5 µM.

What about the IC50 (Trypanosoma cruzi) of the same compound?
Its IC50 is 8.2 µM.
